Results from ChEMBL document CHEMBL4229340, “Attaching NorA efflux pump inhibitors to methylene blue enhances antimicrobial photodynamic inactivation of Escherichia coli and Acinetobacter baumannii in vitro and in vivo” (Bioorg Med Chem Lett, 2018).
Calls of active or inactive are those of the source. No cut-off for these calls is given here.

Legend:
[1] = system: Acinetobacter baumannii; assay: Dark toxicity against Acinetobacter baumannii AB Iraqi 007 infected in BALB/c mouse needle back-scratch wound abrasion infection model assessed as reduction in bacterial load in shaved dorsal surfaces of mouse after 15 mins measured after 12 days by bioluminescence imaging method; type: organism-based; conditions: in vivo
Summary of the method: (§1)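 Bioluminescent A. baumannii inoculated into needle-scratch wounds on shaved mouse backs. Sites got 40 μL of a 250 μM stock of compound, then 652 nm red light at 0, 12, 36, 84, 108 and 120 J/cm2, or were kept dark (dark controls). Normalized wound RLU (mean ± SEM, 4-6 mice/group) was imaged during illumination, then daily for 14 days.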

[2] = system: Acinetobacter baumannii; assay: Dark toxicity against Acinetobacter baumannii AB Iraqi 007 infected in BALB/c mouse needle back-scratch wound abrasion infection model assessed as reduction in bacterial load in shaved dorsal surfaces of mouse measured after 15 mins by bioluminescence imaging method; type: organism-based; design: scale not given: the % may be the effect or the level left; conditions: in vivo, 0.25 h; summary of the method: as §1
[3] = system: Escherichia coli; assay: Photodynamic antibacterial activity against wild type Escherichia coli K-12 assessed as bacterial killing at 20 uM incubated for 30 mins followed by 6 J/cm'2 irradiation with red light relative to control; type: functional
Summary of the method: (§2)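 E. coli K-12 and isogenic TolC knockout JW5503-1 were exposed to compound at 1-20 μM, then illuminated with 652 nm red light at 100 mW/cm2 to 6 J/cm2, or kept dark. Serially diluted aliquots were plated for CFU and survival fraction determined. Mean ± SEM from three independent experiments.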

[4] = system: Escherichia coli; assay: (§3) Photodynamic antibacterial activity against enteropathogenic Escherichia coli WS2572 infected in BALB/c mouse full-thickness third-degree burn infection model assessed as reduction in bacterial load in shaved dorsal surfaces of mouse after 15 mins followed by up to 120 J/cm'2 irradiation with red light over 20 mins by bioluminescence imaging method; type: functional; design: scale not given: the % may be the effect or the level left
Summary of the method: (§4)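 Mouse full-thickness third-degree burn on the shaved back, inoculated with bioluminescent EPEC WS2572. Wounds got 40 μL of 250 μM stock compound, then 652 nm red light at 0, 12, 36, 84, 108 and 120 J/cm2 or no light. Normalized wound RLU (mean ± SEM, 4-6 mice/group) was imaged during illumination and daily for 14 days after.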

[5] = system: Acinetobacter baumannii; assay: Dark toxicity against Acinetobacter baumannii AB Iraqi 007 infected in BALB/c mouse needle back-scratch wound abrasion infection model assessed as bacterial load in shaved dorsal surfaces of mouse after 15 mins measured after 1 day by bioluminescence imaging method; type: organism-based; conditions: in vivo; summary of the method: as §1
[6] = system: Acinetobacter baumannii; assay: (§5) Photodynamic antibacterial activity against Acinetobacter baumannii AB Iraqi 007 infected in BALB/c mouse needle back-scratch wound abrasion infection model assessed as reduction in bacterial load in shaved dorsal surfaces of mouse after 15 mins followed by up to 120 J/cm'2 irradiation with red light over 20 mins measured after 1 day by bioluminescence imaging method; type: functional; design: scale not given: the % may be the effect or the level left; summary of the method: as §1
[7] = system: Escherichia coli; assay: Dark toxicity against enteropathogenic Escherichia coli WS2572 infected in BALB/c mouse full-thickness third-degree burn infection model assessed as reduction in bacterial load in shaved dorsal surfaces of mouse after 15 mins measured after 1 day by bioluminescence imaging method; type: organism-based; conditions: in vivo; summary of the method: as §4
[8] = system: Escherichia coli; assay: Dark toxicity against enteropathogenic Escherichia coli WS2572 infected in BALB/c mouse full-thickness third-degree burn infection model assessed as reduction in bacterial load in shaved dorsal surfaces of mouse measured after 15 mins by bioluminescence imaging method; type: organism-based; design: scale not given: the % may be the effect or the level left; conditions: in vivo, 0.25 h; summary of the method: as §4
[9] = system: Escherichia coli; assay: Dark toxicity against wild type Escherichia coli K-12 assessed as reduction in bacterial load at 1 to 20 uM incubated for 30 mins; type: organism-based; conditions: in vitro, 0.5 h; summary of the method: as §2
[10] = system: Escherichia coli; assay: Photodynamic antibacterial activity against wild type Escherichia coli K-12 assessed as bacterial killing at 10 uM incubated for 30 mins followed by 6 J/cm'2 irradiation with red light relative to control; type: functional; summary of the method: as §2
[11] = system: Escherichia coli; assay: Photodynamic antibacterial activity against TolC deficient Escherichia coli JW5503-1 assessed as bacterial killing at 20 uM incubated for 30 mins followed by 6 J/cm'2 irradiation with red light relative to control; type: functional; summary of the method: as §2
[12] = system: Escherichia coli; assay: Dark toxicity against TolC deficient Escherichia coli JW5503-1 assessed as reduction in bacterial load at 1 to 20 uM incubated for 30 mins; type: organism-based; conditions: in vitro, 0.5 h; summary of the method: as §2
[13] = system: Acinetobacter baumannii; assay: as §5, with “36” for “up to 120”, “mins” for “mins measured after 1 day”; type: functional; design: scale not given: the % may be the effect or the level left; summary of the method: as §1
[14] = system: Acinetobacter baumannii; assay: Dark toxicity against wild type Acinetobacter baumannii AB007 assessed as reduction in bacterial load at 1 to 20 uM incubated for 30 mins; type: organism-based; conditions: in vitro, 0.5 h
Summary of the method: (§6)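 A. baumannii AB007 was exposed to compound at 1-20 μM, with or without red-light illumination, alongside dark controls. Survival fraction came from CFU counts. Mean ± SEM from three independent experiments.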

[15] = system: Acinetobacter baumannii; assay: as §5, with “10 days” for “1 day”; type: functional, organism-based; summary of the method: as §1
[16] = system: Acinetobacter baumannii; assay: Photodynamic antibacterial activity against wild type Acinetobacter baumannii AB007 assessed as bacterial killing at 20 uM incubated for 30 mins followed by 6 J/cm'2 irradiation with red light relative to control; type: functional; summary of the method: as §6
[17] = system: Escherichia coli; assay: as §3, with “20 mins measured after 1 day by bioluminescence” for “20 mins by bioluminescence”; type: functional, organism-based; summary of the method: as §4
[18] = system: Acinetobacter baumannii; assay: as §5, with “108” for “up to 120”, “mins” for “mins measured after 1 day”; type: functional, organism-based; summary of the method: as §1
[19] = system: Escherichia coli; assay: as §3, with “20 mins measured after 12 days by bioluminescence” for “20 mins by bioluminescence”; type: functional, organism-based; summary of the method: as §4
[20] = system: Escherichia coli; assay: Photodynamic antibacterial activity against TolC deficient Escherichia coli JW5503-1 assessed as bacterial killing at 10 uM incubated for 30 mins followed by 6 J/cm'2 irradiation with red light relative to control; type: functional; summary of the method: as §2
[21] = system: Acinetobacter baumannii; assay: as §5, with “up to 6 days” for “after 1 day”; type: functional, organism-based; summary of the method: as §1
[22] = system: Acinetobacter baumannii; assay: as §5, with “84” for “up to 120”, “mins” for “mins measured after 1 day”; type: functional, organism-based; summary of the method: as §1
[23] = system: Escherichia coli; assay: as §3, with “36” for “up to 120”; type: functional; design: scale not given: the % may be the effect or the level left; summary of the method: as §4
[24] = system: Escherichia coli; assay: as §3, with “84” for “up to 120”; type: functional, organism-based; summary of the method: as §4
[25] = system: Escherichia coli; assay: as §3, with “20 mins measured after 10 days by bioluminescence” for “20 mins by bioluminescence”; type: functional, organism-based; summary of the method: as §4

| SMILES | Activity [1] | Activity [2] [%] | LCK [3] | Activity [5] [%] | Activity [8] [%] | Activity [9] | LCK [10] | LCK [11] | Activity [12] | Activity [13] [%] | Activity [14] | Activity [16] | LCK [20] | LCK [16] | further results |
| --- | --- | --- | --- | --- | --- | --- | --- | --- | --- | --- | --- | --- | --- | --- | --- |
| CN(C)c1ccc2nc3ccc(N(C)C)cc3[s+]c2c1.[Cl-] [METHYLENE BLUE ANHYDROUS] | Toxic | < 25 | 2.5 | > 50 | 25 | Non-Toxic | 2 | 3.5 | Non-Toxic | 50 | Non-Toxic | – | – | – | Activity [4]: 90%; Activity [6]: >50%; Activity [7]: Not Active |
| CN(C)c1ccc2nc3ccc(=[N+](C)C)cc-3sc2c1 | – | – | – | – | – | – | – | – | – | – | – | Active | – | – | Activity [15]: Active; Activity [17]: inactive; Activity [18]: Active; Activity [19]: Active; Activity [20]: Active |
| CN(CCN(C)c1ccc2nc3ccc(N(C)C)cc3[s+]c2c1)Cc1ccc(-c2cc3cc([N+](=O)[O-])ccc3[nH]2)cc1.[Cl-] | Toxic | < 25 | 4 | > 50 | – | Non-Toxic | 2 | 7 | Non-Toxic | 95 | Non-Toxic | Active | 2 | – | Activity [21]: Active; Activity [22]: Active |
| CN(CCN(C)c1ccc2nc3ccc(N(C)C)cc3[s+]c2c1)C(=O)c1ccc(-c2cc3cc([N+](=O)[O-])ccc3[nH]2)cc1.[Cl-] | – | – | 6 | – | 40 | Non-Toxic | 4 | – | Non-Toxic | – | Non-Toxic | – | 6 | 4 | Activity [23]: 80%; Activity [24]: Active; Activity [25]: Active; Activity [11]: Active |
| CN(CCCOc1ccccc1NC(=O)Nc1ccc2ccccc2c1)CCN(C)c1ccc2nc3ccc(N(C)C)cc3[s+]c2c1.[Cl-] | – | – | 3 | – | – | Non-Toxic | – | 4.5 | Non-Toxic | – | Non-Toxic | – | – | 4 | – |
